Measurements reported in ChEMBL document CHEMBL3232716, “Tailoring cytotoxicity of antimicrobial peptidomimetics with high activity against multidrug-resistant Escherichia coli” (J Med Chem, 2014).
≈ marks a conversion by molar mass, not a printed value. Square brackets hold non-standard residues; d marks the D form. Peptide text beside a SMILES is read from it. hArg = N=C(N)NCCCC[C@H](N)C(=O)O; Nspe = C[C@H](NCC(=O)O)c1ccccc1; Nphe = O=C(O)CNCc1ccccc1

Columns and labels:
Staphylococcus aureus = assay: Antibacterial activity against methicillin-resistant Staphylococcus aureus ATCC 33591 after 18 hrs by microdilution broth method; assay type: functional; details: ATCC 33591, 18 h
Summary of the method: (§1)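 CLSI broth microdilution. […] Incubated 35 °C in ambient air for 18 h. MIC taken as the lowest concentration with no visible growth versus the compound-free control. Reported as median and range of three independent biological replicates run on separate days.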

Escherichia coli [1] = assay: Antibacterial activity against Escherichia coli ATCC 25922 after 18 hrs by microdilution broth method; assay type: functional; details: ATCC 25922, 18 h; summary of the method: as §1
Acinetobacter baumannii = assay: Antibacterial activity against multidrug-resistant Acinetobacter baumannii clinical isolate E2-1228625 after 18 hrs by microdilution broth method; assay type: functional; details: clinical isolate E2-1228625, 18 h
HeLa = assay: Cytotoxicity against human HeLa cells after 1 hr by MTS/PMS assay; assay type: cell-based
Summary of the method: (§2)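 Monolayers (passage 4–10) grown ~21–25 h to ~90% confluence. Seeding per well: HeLa 8000, HepG2 23 000, NIH 3T3 22 000, IEC-6 16 000, Caco-2 25 000. Cells washed with HBSS/10 mM Hepes pH 7.4 and exposed 1 h at 37 °C, 50 rpm, to compound 0–2000 μM in culture medium. MTS 240 μg/mL/PMS 2.4 μg/mL for 1.5–4 h, A492. Viability referenced to SDS and untreated controls; IC50 from one biological replicate in triplicate.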

Caco-2 = assay: Cytotoxicity against human Caco2 cells after 1 hr by MTS/PMS assay; assay type: cell-based; details: Caco-2, 1 h; summary of the method: as §2
HepG2 = assay: Cytotoxicity against human HepG2 cells after 1 hr by MTS/PMS assay; assay type: cell-based; details: HepG2, 1 h; summary of the method: as §2
[2] = Cytotoxicity against rat IEC-6 cells after 1 hr by MTS/PMS assay; assay type: cell-based; details: IEC-6, 1 h; summary of the method: as §2
[3] = Cytotoxicity against mouse NIH/3T3 cells after 1 hr by MTS/PMS assay; assay type: cell-based; details: NIH3T3, 1 h; summary of the method: as §2
HUVEC = assay: Cytotoxicity against HUVEC after 1 hr by MTS/PMS assay; assay type: cell-based; details: Homo sapiens
Summary of the method: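 HUVEC seeded at 15 000 cells/well on collagen-coated wells (0.6 μg/cm2), passage 4–10, grown to ~90% confluence over 21–25 h. Cells exposed to compound (0–2000 μM) in F-12K medium for 1 h at 37 °C. MTS 240 μg/mL with PMS 9.6 μg/mL in HBSS for 1.5–4 h, then A492. Viability referenced to 0.2% SDS and untreated cells; IC50 reported.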

[4] = Binding affinity to synthetic POPC/POPG liposomal membrane at 20 uM by circular dichroism analysis; assay type: physicochemical; details: artificial membrane
Summary of the method: (§3)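 CD spectra recorded with 20 μM test compound and 2 mM liposomes in 10 mM Tris buffer, pH 7.5. Liposomes were roughly 100 nm: POPC/POPG 7:3 (bacterial model) or POPC/POPG/cholesterol 5:3:2 (mammalian model). Lipid concentration was standardized by enzymatic phospholipid colorimetric assay.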

[5] = Binding affinity to cholesterol containing synthetic POPC/POPG liposomal membrane at 20 uM by circular dichroism analysis; assay type: physicochemical; details: artificial membrane; summary of the method: as §3
Escherichia coli [6] = assay: Antibacterial activity against extended-spectrum beta-lactamase producing multidrug-resistant and colistin-susceptible Escherichia coli CTX-M-15 clinical isolate Aar 11 after 18 hrs by microdilution broth method; assay type: functional; details: CTX-M-15, 18 h
Escherichia coli [7] = assay: Antibacterial activity against NDM-1 producing Escherichia coli clinical isolate 74859898 after 18 hrs by microdilution broth method; assay type: functional; details: clinical isolate 74859898, 18 h
Enterococcus faecium = assay: Antibacterial activity against vancomycin-resistant Enterococcus faecium ATCC 700221 after 18 hrs by microdilution broth method; details: ATCC 700221, 18 h

Structure (SMILES) | MIC (Staphylococcus aureus) [µM] | MIC (Escherichia coli [1]) [µM] | MIC (Acinetobacter baumannii) [µM] | IC50 (HeLa) [µM] | IC50 (Caco-2) [µM] | IC50 (HepG2) [µM] | IC50 [2] [µM] | IC50 [3] [µM] | IC50 (HUVEC) [µM] | Activity [4] | Activity [5] | MIC (Escherichia coli [6]) [µM] | MIC (Escherichia coli [7]) [µM] | MIC (Enterococcus faecium) [µM]
O=C(O)c1cn(C2CC2)c2cc(N3CCNCC3)c(F)cc2c1=O [CIPROFLOXACIN] | 0.25 (≈ 0.0828 µg/mL) | < 0.125 | – | – | – | – | – | – | – | – | – | – | – | –
CC(=O)N[C@@H](CCCCN)C(=O)N(CC(=O)N[C@@H](CCCCNC(=N)N)C(=O)N(CC(=O)N[C@@H](CCCCN)C(=O)N(CC(=O)N[C@@H](CCCCNC(=N)N)C(=O)N(CC(=O)N[C@@H](CCCCN)C(=O)N(CC(=O)N[C@@H](CCCCNC(=N)N)C(=O)N(CC(=O)N[C@@H](CCCCN)C(=O)N(CC(N)=O)[C@@H](C)c1ccccc1)[C@@H](C)c1ccccc1)[C@@H](C)c1ccccc1)[C@@H](C)c1ccccc1)[C@@H](C)c1ccccc1)[C@@H](C)c1ccccc1)[C@@H](C)c1ccccc1 (Ac-K[Nspe][hArg][Nspe]K[Nspe][hArg][Nspe]K[Nspe][hArg][Nspe]K[Nspe]-NH2) | 16 (≈ 35.4 µg/mL) | 1 (≈ 2.21 µg/mL) | 1 (≈ 2.21 µg/mL) | 21 | 182 | 35 | 30 | 67 | 145 | Not Active | Not Active | 2 (≈ 4.42 µg/mL) | 1 (≈ 2.21 µg/mL) | 4 (≈ 8.84 µg/mL)
CC(=O)N[C@@H](CCCCN)C(=O)N(CC(=O)N[C@@H](CCCCNC(=N)N)C(=O)N(CC(=O)N[C@@H](CCCCN)C(=O)N(CC(=O)N[C@@H](CCCCNC(=N)N)C(=O)N(CC(=O)N[C@@H](CCCCN)C(=O)N(CC(=O)N[C@@H](CCCCNC(=N)N)C(=O)N(CC(N)=O)[C@@H](C)c1ccccc1)[C@@H](C)c1ccccc1)[C@@H](C)c1ccccc1)[C@@H](C)c1ccccc1)[C@@H](C)c1ccccc1)[C@@H](C)c1ccccc1 (Ac-K[Nspe][hArg][Nspe]K[Nspe][hArg][Nspe]K[Nspe][hArg][Nspe]-NH2) | 16 (≈ 30.7 µg/mL) | 2 (≈ 3.84 µg/mL) | 2 (≈ 3.84 µg/mL) | 52 | 376 | 77 | 67 | 121 | 351 | Not Active | Not Active | 4 (≈ 7.69 µg/mL) | 2 (≈ 3.84 µg/mL) | 2 (≈ 3.84 µg/mL)
CC(=O)N[C@@H](CCCCN)C(=O)N(CC(=O)N[C@@H](CCCCNC(=N)N)C(=O)N(CC(=O)N[C@@H](CCCCN)C(=O)N(CC(=O)N[C@@H](CCCCNC(=N)N)C(=O)N(CC(=O)N[C@@H](CCCCN)C(=O)N(CC(=O)N[C@@H](CCCCNC(=N)N)C(=O)N(CC(=O)N[C@@H](CCCCN)C(=O)N(CC(N)=O)Cc1ccccc1)Cc1ccccc1)Cc1ccccc1)Cc1ccccc1)Cc1ccccc1)Cc1ccccc1)Cc1ccccc1 (Ac-K[Nphe][hArg][Nphe]K[Nphe][hArg][Nphe]K[Nphe][hArg][Nphe]K[Nphe]-NH2) | 32 (≈ 67.6 µg/mL) | 1 (≈ 2.11 µg/mL) | 4 (≈ 8.45 µg/mL) | 99 | > 1000 | 378 | 319 | 254 | 418 | Not Active | Not Active | 1 (≈ 2.11 µg/mL) | 1 (≈ 2.11 µg/mL) | 8 (≈ 16.9 µg/mL)
CC(=O)N[C@@H](CCCCNC(=N)N)C(=O)N(CC(=O)N[C@@H](CCCCN)C(=O)N(CC(=O)N[C@@H](CCCCNC(=N)N)C(=O)N(CC(=O)N[C@@H](CCCCN)C(=O)N(CC(=O)N[C@@H](CCCCNC(=N)N)C(=O)N(CC(N)=O)Cc1ccccc1)Cc1ccccc1)Cc1ccccc1)Cc1ccccc1)Cc1ccccc1 (Ac-[hArg][Nphe]K[Nphe][hArg][Nphe]K[Nphe][hArg][Nphe]-NH2) | 128 (≈ 200 µg/mL) | 8 (≈ 12.5 µg/mL) | > 128 | 506 | > 1000 | 980 | 972 | > 1000 | > 1000 | Not Active | Not Active | 16 (≈ 25 µg/mL) | 8 (≈ 12.5 µg/mL) | 128 (≈ 200 µg/mL)
CO/N=C(\C(=O)N[C@@H]1C(=O)N2C(C(=O)O)=C(COC(C)=O)CS[C@H]12)c1csc(N)n1 [CEFOTAXIME] | > 128 | < 0.125 | > 128 | – | – | – | – | – | – | – | – | > 128 | > 128 | > 128
CC(=O)N[C@@H](CCCCNC(=N)N)C(=O)N(CCC(=O)N[C@@H](CCCCN)C(=O)N(CCC(=O)N[C@@H](CCCCNC(=N)N)C(=O)N(CCC(=O)N[C@@H](CCCCN)C(=O)N(CCC(=O)N[C@@H](CCCCNC(=N)N)C(=O)N(CCC(N)=O)[C@@H](C)c1ccccc1)[C@@H](C)c1ccccc1)[C@@H](C)c1ccccc1)[C@@H](C)c1ccccc1)[C@@H](C)c1ccccc1 | 16 (≈ 27.2 µg/mL) | 8 (≈ 13.6 µg/mL) | 64 (≈ 109 µg/mL) | 136 | > 1000 | 185 | 186 | 237 | – | Not Active | Not Active | 8 (≈ 13.6 µg/mL) | 8 (≈ 13.6 µg/mL) | 64 (≈ 109 µg/mL)
CC[C@H](C)[C@H](NC(=O)CN)C(=O)NCC(=O)N[C@@H](C)C(=O)N[C@H](C(=O)N[C@@H](CC(C)C)C(=O)N[C@@H](CCCCN)C(=O)N[C@H](C(=O)N[C@@H](CC(C)C)C(=O)N[C@H](C(=O)N[C@H](C(=O)NCC(=O)N[C@@H](CC(C)C)C(=O)N1CCC[C@H]1C(=O)N[C@@H](C)C(=O)N[C@@H](CC(C)C)C(=O)N[C@H](C(=O)N[C@@H](CO)C(=O)N[C@@H](Cc1c[nH]c2ccccc12)C(=O)N[C@H](C(=O)N[C@@H](CCCCN)C(=O)N[C@@H](CCCNC(=N)N)C(=O)N[C@@H](CCCCN)C(=O)N[C@@H](CCCNC(=N)N)C(=O)N[C@@H](CCC(N)=O)C(=O)N[C@@H](CCC(N)=O)C(N)=O)[C@@H](C)CC)[C@@H](C)CC)[C@@H](C)O)[C@@H](C)O)C(C)C)C(C)C [MELITTIN] | – | – | – | 1.9 | 4.5 | 2.5 | – | – | – | – | – | – | – | –
CN[C@H](CC(C)C)C(=O)N[C@H]1C(=O)N[C@@H](CC(N)=O)C(=O)N[C@H]2C(=O)N[C@H]3C(=O)N[C@H](C(=O)N[C@H](C(=O)O)c4cc(O)cc(O)c4-c4cc3ccc4O)[C@H](O)c3ccc(c(Cl)c3)Oc3cc2cc(c3O[C@@H]2O[C@H](CO)[C@@H](O)[C@H](O)[C@H]2O[C@H]2C[C@](C)(N)[C@H](O)[C@H](C)O2)Oc2ccc(cc2Cl)[C@H]1O [VANCOMYCIN] | 0.5 (≈ 0.725 µg/mL) | > 128 | > 128 | – | – | – | – | – | – | – | – | > 128 | > 128 | 128 (≈ 186 µg/mL)
